Measurements reported in ChEMBL document CHEMBL1629638, “Pyrosequencing using the single-nucleotide polymorphism protocol for rapid determination of TEM- and SHV-type extended-spectrum beta-lactamases in clinical isolates and identification of the novel beta-lactamase genes blaSHV-48, blaSHV-105, and blaTEM-155” (2009).
≈ marks a conversion by molar mass, not a printed value.

Columns and labels:
Assay type in all cases: functional
[1] = test system: Escherichia coli; assay: Antimicrobial activity against Escherichia coli DH5[alpha] by microdilution method in presence of clavulanic acid
Method in brief: (§1)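 Broth microdilution MIC. Plates of serial antibiotic dilutions inoculated to 10^5 CFU/ml and incubated 18 to 22 h at 35°C in ambient air. MIC is the lowest concentration giving complete growth inhibition by unaided eye. The recombinant strains carry shotgun-cloned bla genes in pCLL2300.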

[2] = test system: Escherichia coli; assay: Antimicrobial activity against Escherichia coli DH5[alpha] isolate GC 7668 expressing bla SHV-48 gene by microdilution method in presence of clavulanic acid; method in brief: as §1
[3] = test system: Escherichia coli; assay: Antimicrobial activity against Escherichia coli DH5[alpha] isolate GC 8130 expressing bla SHV-1 gene by microdilution method in presence of clavulanic acid; method in brief: as §1
[4] = test system: Escherichia coli; assay: Antimicrobial activity against Escherichia coli DH5[alpha] isolate GC 8128 expressing bla SHV-105 gene by microdilution method in presence of clavulanic acid; method in brief: as §1
[5] = test system: Escherichia coli; assay: Antimicrobial activity against Escherichia coli DH5[alpha] isolate GC 8133 expressing bla […] gene by microdilution method in presence of clavulanic acid; method in brief: as §1
[6] = test system: Escherichia coli; assay: Antimicrobial activity against Escherichia coli ATCC 25922 by microdilution method in presence of clavulanic acid; method in brief: as §1
[7] = test system: Escherichia coli; assay: Antimicrobial activity against Escherichia coli DH5[alpha] isolate GC 7668 expressing bla SHV-48 gene by microdilution method
Method in brief: (§2)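 Broth microdilution MIC. Plates with serial dilutions of each β-lactam inoculated to 10^5 CFU/ml, incubated 18 to 22 h at 35°C in ambient air. MIC = lowest concentration completely inhibiting growth by unaided eye. Strains carrying the novel β-lactamases are recombinants, with the genes shotgun cloned into pCLL2300.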

[8] = test system: Escherichia coli; assay: Antimicrobial activity against Escherichia coli DH5[alpha] by microdilution method; method in brief: as §2
[9] = test system: Escherichia coli; assay: Antimicrobial activity against Escherichia coli ATCC 25922 by microdilution method; method in brief: as §2
[10] = test system: Escherichia coli; assay: Antimicrobial activity against Escherichia coli DH5[alpha] isolate GC 8133 expressing bla […] gene by microdilution method
Method in brief: (§3)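 Recombinant strains carrying the cloned β-lactamase gene (shotgun cloned into pCLL2300, confirmed by standard sequencing) tested by broth microdilution. Serial antibiotic dilutions were inoculated to 10^5 CFU/ml and incubated 18 to 22 h at 35°C in ambient air. MIC was the lowest concentration completely inhibiting growth by unaided eye.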

[11] = test system: Escherichia coli; assay: Antimicrobial activity against Escherichia coli DH5[alpha] isolate GC 8130 expressing bla SHV-1 gene by microdilution method; method in brief: as §2
[12] = test system: Escherichia coli; assay: Antimicrobial activity against Escherichia coli DH5[alpha] isolate GC 8128 expressing bla SHV-105 gene by microdilution method; method in brief: as §3
[13] = test system: Escherichia coli; assay: Antimicrobial activity against Escherichia coli DH5[alpha] isolate GC 8128 expressing bla SHV-105 gene by Etest method in presence of clavulanic acid
Method in brief: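 The blaSHV-105 gene was shotgun-cloned into vector pCLL2300, and the insert was confirmed by standard sequencing. The recombinant E. coli strain carrying it was tested against a β-lactam panel in Etest format.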

[14] = test system: Escherichia coli; assay: Antimicrobial activity against Escherichia coli DH5[alpha] isolate GC 8130 expressing bla SHV-1 gene by Etest method in presence of clavulanic acid
[15] = test system: Escherichia coli; assay: Antimicrobial activity against Escherichia coli DH5[alpha] isolate GC 7668 expressing bla SHV-48 gene by Etest method
[16] = test system: Escherichia coli; assay: Antimicrobial activity against Escherichia coli ATCC 25922 by Etest method in presence of clavulanic acid
[17] = test system: Escherichia coli; assay: Antimicrobial activity against Escherichia coli DH5[alpha] isolate GC 8128 expressing bla SHV-105 gene by Etest method
[18] = test system: Escherichia coli; assay: Antimicrobial activity against Escherichia coli DH5[alpha] by Etest method
[19] = test system: Escherichia coli; assay: Antimicrobial activity against Escherichia coli DH5[alpha] by Etest method in presence of clavulanic acid
[20] = test system: Escherichia coli; assay: Antimicrobial activity against Escherichia coli DH5[alpha] isolate GC 7668 expressing bla SHV-48 gene by Etest method in presence of clavulanic acid
[21] = test system: Escherichia coli; assay: Antimicrobial activity against Escherichia coli DH5[alpha] isolate GC 8130 expressing bla SHV-1 gene by Etest method
[22] = test system: Escherichia coli; assay: Antimicrobial activity against Escherichia coli DH5[alpha] isolate GC 8133 expressing bla […] gene by Etest method
[23] = test system: Escherichia coli; assay: Antimicrobial activity against Escherichia coli DH5[alpha] isolate GC 8133 expressing bla […] gene by Etest method in presence of clavulanic acid
[24] = test system: Escherichia coli; assay: Antimicrobial activity against Escherichia coli ATCC 25922 by Etest method
[25] = test system: Escherichia coli; assay: Antimicrobial activity against Escherichia coli DH5[alpha] isolate GC 8128 expressing bla SHV-105 gene by microdilution method in presence of Tazobactam; method in brief: as §1
[26] = test system: Escherichia coli; assay: Antimicrobial activity against Escherichia coli ATCC 25922 by microdilution method in presence of Tazobactam; method in brief: as §1
[27] = test system: Escherichia coli; assay: Antimicrobial activity against Escherichia coli DH5[alpha] isolate GC 7668 expressing bla SHV-48 gene by microdilution method in presence of Tazobactam; method in brief: as §1
[28] = test system: Escherichia coli; assay: Antimicrobial activity against Escherichia coli DH5[alpha] by microdilution method in presence of Tazobactam; method in brief: as §1
[29] = test system: Escherichia coli; assay: Antimicrobial activity against Escherichia coli DH5[alpha] isolate GC 8130 expressing bla SHV-1 gene by microdilution method in presence of Tazobactam; method in brief: as §1
[30] = test system: Escherichia coli; assay: Antimicrobial activity against Escherichia coli DH5[alpha] isolate GC 8133 expressing bla […] gene by microdilution method in presence of Tazobactam; method in brief: as §1

SMILES	MIC [7] [µg/mL]	MIC [8] [µg/mL]	MIC [9] [µg/mL]	MIC [10] [µg/mL]	MIC [11] [µg/mL]	MIC [12] [µg/mL]	other results
CC1(C)S[C@@H]2[C@H](NC(=O)[C@H](N)c3ccc(O)cc3)C(=O)N2[C@H]1C(=O)O [AMOXICILLIN]	–	–	–	–	–	–	MIC [1]: 8 µg/mL; MIC [2]: 32 µg/mL; MIC [3]: 16 µg/mL; MIC [4]: 16 µg/mL; MIC [5]: 32 µg/mL; MIC [6]: 8 µg/mL
CC1(C)S[C@@H]2[C@H](NC(=O)[C@H](N)c3ccccc3)C(=O)N2[C@H]1C(=O)O [AMPICILLIN]	> 128	8 (≈ 22.9 µM)	4 (≈ 11.4 µM)	> 128	> 128	> 128	–
C[C@H]1[C@H](NC(=O)/C(=N\OC(C)(C)C(=O)O)c2csc(N)n2)C(=O)N1S(=O)(=O)O [AZTREONAM]	0.5 (≈ 1.15 µM)	≤ 0.125	0.25 (≈ 0.574 µM)	> 128	0.25 (≈ 0.574 µM)	> 128	–
CO/N=C(\C(=O)N[C@@H]1C(=O)N2C(C(=O)[O-])=C(C[N+]3(C)CCCC3)CS[C@H]12)c1csc(N)n1 [CEFEPIME]	0.5 (≈ 1.04 µM)	≤ 0.125	≤ 0.125	128 (≈ 266 µM)	–	16 (≈ 33.3 µM)	–
CO/N=C(\C(=O)N[C@@H]1C(=O)N2C(C(=O)O)=C(COC(C)=O)CS[C@H]12)c1csc(N)n1 [CEFOTAXIME]	≤ 0.125	≤ 0.125	≤ 0.125	32 (≈ 70.3 µM)	≤ 0.125	128 (≈ 281 µM)	MIC [13]: 0.032 µg/mL; MIC [14]: 0.023 µg/mL; MIC [15]: < 0.25 µg/mL; MIC [16]: 0.047 µg/mL; MIC [17]: > 16 µg/mL; MIC [18]: < 0.25 µg/mL; MIC [19]: 0.023 µg/mL; MIC [20]: 0.023 µg/mL; MIC [21]: < 0.25 µg/mL; MIC [22]: 2 µg/mL (≈ 4.39 µM); MIC [23]: 0.023 µg/mL; MIC [24]: < 0.25 µg/mL
CO[C@@]1(NC(=O)Cc2cccs2)C(=O)N2C(C(=O)O)=C(COC(N)=O)CS[C@@H]21 [CEFOXITIN]	4 (≈ 9.36 µM)	8 (≈ 18.7 µM)	4 (≈ 9.36 µM)	8 (≈ 18.7 µM)	16 (≈ 37.4 µM)	8 (≈ 18.7 µM)	–
CC(C)(O/N=C(\C(=O)N[C@@H]1C(=O)N2C(C(=O)[O-])=C(C[n+]3ccccc3)CS[C@H]12)c1csc(N)n1)C(=O)O [CEFTAZIDIME]	1 (≈ 1.83 µM)	0.25 (≈ 0.457 µM)	0.25 (≈ 0.457 µM)	> 128	0.5 (≈ 0.915 µM)	> 128	MIC [13]: 0.25 µg/mL; MIC [14]: 0.125 µg/mL; MIC [15]: < 0.5 µg/mL; MIC [16]: 0.125 µg/mL; MIC [17]: > 32 µg/mL; MIC [18]: < 0.5 µg/mL; MIC [19]: 0.094 µg/mL; MIC [20]: 0.125 µg/mL; MIC [21]: < 0.5 µg/mL; MIC [22]: > 32 µg/mL; MIC [23]: 0.5 µg/mL; MIC [24]: < 0.5 µg/mL
CO/N=C(\C(=O)N[C@@H]1C(=O)N2C(C(=O)O)=C(COC(N)=O)CS[C@H]12)c1ccco1 [CEFUROXIME]	≤ 0.125	≤ 0.125	≤ 0.125	64 (≈ 151 µM)	0.25 (≈ 0.589 µM)	128 (≈ 302 µM)	–
C[C@@H](O)[C@H]1C(=O)N2C(C(=O)O)=C(SCCNC=N)C[C@H]12 [IMIPENEM ANHYDROUS]	0.25 (≈ 0.835 µM)	0.25 (≈ 0.835 µM)	≤ 0.125	0.25 (≈ 0.835 µM)	–	–	–
CCN1CCN(C(=O)N[C@@H](C(=O)N[C@@H]2C(=O)N3[C@@H]2SC(C)(C)[C@@H]3C(=O)O)c2ccccc2)C(=O)C1=O [PIPERACILLIN]	> 128	0.5 (≈ 0.966 µM)	2 (≈ 3.86 µM)	> 128	64 (≈ 124 µM)	> 128	MIC [25]: 1 µg/mL; MIC [26]: 2 µg/mL; MIC [27]: > 128 µg/mL; MIC [28]: 0.5 µg/mL; MIC [29]: 1 µg/mL; MIC [30]: 2 µg/mL
